According to ChEMBL document CHEMBL1138854, “Synthesis and antitumor activity of guanylhydrazones from 6-(2,4-dichloro-5-nitrophenyl)imidazo[2,1-b]thiazoles and 6-pyridylimidazo[2,1-b]thiazoles(1)” (2006):
“And” between values parts separate entries of the source, which are not always exact repeats. Identical values can stand only once.

Experiment: Antitumor activity against renal cell lines of the NCI60 panel
Type: functional, Homo sapiens
In short: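 Run by NCI in the 60-cell-line panel (details in Supporting Information). Highest concentration 10^-4 M unless noted (one case 10-2.6 M). Values expressed as -log molar concentration giving 50% growth inhibition (pGI50), total cytostasis (pTGI) or 50% cell kill (pLC50); only values >4.00 reported; mean graph midpoint is the calculated panel mean.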

| SMILES | LC50 |
| --- | --- |
| N=C(N)N/N=C/c1c(-c2cc([N+](=O)[O-])c(Cl)cc2Cl)nc2n1CCS2 | 5.25 µM |
| Cc1sc2nc(-c3cc([N+](=O)[O-])c(Cl)cc3Cl)c(/C=N/NC(=N)N)n2c1C | 36.3 µM and 85.1 µM |
| Cc1csc2nc(-c3cc([N+](=O)[O-])c(Cl)cc3Cl)c(/C=N/N=C(N)N)n12 | 64.6 µM |
| CCc1cn2c(/C=N/NC(=N)N)c(-c3cc([N+](=O)[O-])c(Cl)cc3Cl)nc2s1 | 3.02 µM and 6.46 µM |
| Cc1sc2nc(-c3ccccn3)c(/C=N/NC(=N)N)n2c1C | 57.5 µM |
| Cc1cn2c(/C=N/NC(=N)N)c(-c3ccncc3)nc2s1 | 72.4 µM |
| N=C(N)N/N=C/c1c(-c2ccccn2)nc2sc(Cl)cn12 | 28.8 µM |
| N=C(N)N/N=C/c1c(-c2cccnc2)nc2sc(Cl)cn12 | 69.2 µM |
| N=C(N)N/N=C/c1c(-c2cc([N+](=O)[O-])c(Cl)cc2Cl)nc2sccn12 | 4.47 µM and 24 µM |
| N=C(N)N/N=C/c1c(-c2ccc(Cl)c([N+](=O)[O-])c2)nc2n1CCS2 | 28.2 µM and 64.6 µM |
| N=C(N)N/N=C/c1c(-c2ccncc2)nc2sc(Cl)cn12 | 15.8 µM and 44.7 µM |
| CCCc1cn2c(/C=N/NC(=N)N)c(-c3cc([N+](=O)[O-])c(Cl)cc3Cl)nc2s1 | 5.37 µM |
| Cc1cn2c(/C=N/NC(=N)N)c(-c3ccccn3)nc2s1 | 19.5 µM and 53.7 µM |
| Cc1cn2c(/C=N/NC(=N)N)c(-c3cccnc3)nc2s1 | 27.5 µM and 61.7 µM |
| N=C(N)N/N=C/c1c(-c2cc([N+](=O)[O-])c(Cl)cc2Cl)nc2sc(Cl)cn12 | 97.7 µM |
